Measurements from ChEMBL document CHEMBL2401703, “Synthesis of pyrazolo[1,5-a][1,3,5]triazine derivatives as inhibitors of thymidine phosphorylase” (Eur J Med Chem, 2013).
Calls of active or inactive are those of the source. The rule behind the calls is not given here.

What was measured:
[1] = molecular target: Thymidine phosphorylase (Escherichia coli K-12) (UniProt P07650); assay: Inhibition of recombinant Escherichia coli thymidine phosphorylase using thymidine as substrate at 50 uM by UV-spectrophotometric analysis relative to control
Summary of the method: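 TP (1.5 U/ml stock in pH 7.0 phosphate buffer) mixed with compound in DMSO (DMSO alone as blank) and thymidine (5 mM stock, 200 µl into 1 ml total) in pH 7.4 phosphate buffer. Absorbance decrease at 290 nm read at 4, 8, 12, 16 and 20 min. Velocity taken from the slope of a linear fit. Percent inhibition calculated versus the blank.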

Thymidine phosphorylase = Thymidine phosphorylase (Escherichia coli K-12, UniProt P07650); assay: Inhibition of recombinant Escherichia coli thymidine phosphorylase using thymidine as substrate by UV-spectrophotometric analysis
[2] = molecular target: Thymidine phosphorylase (Escherichia coli K-12) (UniProt P07650); assay: Ratio of 7-deazaxanthine IC50 to compound IC50 for recombinant Escherichia coli thymidine phosphorylase
[3] = molecular target: Thymidine phosphorylase (Escherichia coli K-12) (UniProt P07650); assay: Non-competitive inhibition of recombinant Escherichia coli thymidine phosphorylase using thymidine as substrate at 0.01 to 0.2 uM by Lineweaver-burk plot analysis

Sequence of Thymidine phosphorylase (Escherichia coli K-12) (P07650 whole entry, looked up): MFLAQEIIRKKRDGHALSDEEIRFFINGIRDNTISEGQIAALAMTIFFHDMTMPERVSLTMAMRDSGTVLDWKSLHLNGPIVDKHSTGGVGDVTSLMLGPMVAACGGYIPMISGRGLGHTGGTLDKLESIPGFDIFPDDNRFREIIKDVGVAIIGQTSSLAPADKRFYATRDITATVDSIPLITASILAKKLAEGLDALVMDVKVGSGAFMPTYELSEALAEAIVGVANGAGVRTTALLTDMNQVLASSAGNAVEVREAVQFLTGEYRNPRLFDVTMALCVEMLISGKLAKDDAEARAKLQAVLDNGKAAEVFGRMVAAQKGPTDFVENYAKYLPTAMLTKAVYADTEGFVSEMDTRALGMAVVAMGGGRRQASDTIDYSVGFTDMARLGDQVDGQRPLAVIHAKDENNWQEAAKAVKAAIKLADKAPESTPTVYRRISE
Sequence of Thymidine phosphorylase (P07650 whole entry): as the sequence (P07650 whole entry, looked up) above

Row | SMILES | inhibition [1] | IC50 (Thymidine phosphorylase) | Ratio IC50 [2] | inhibition [3]
1 | Cc1ccc(-c2cnn3c(=O)[nH]c(=O)[nH]c23)cc1 | < 50% |  |  | 
2 | Cc1ccc(-c2cc3[nH]c(=S)[nH]c(=O)n3n2)cc1 | 50% | 19.3 µM |  | 
3 | CC(C)(C)c1ccc(-c2cc3[nH]c(=S)[nH]c(=O)n3n2)cc1 | 50% | 6.6 µM |  | 
4 | CC(C)(C)c1ccc(-c2cnn3c(=O)[nH]c(=S)[nH]c23)cc1 | 50% | 5.6 µM |  | 
5 | O=c1[nH]c(=O)n2nccc2[nH]1 | < 50% |  |  | 
6 | COc1ccc(-c2cnn3c(=O)[nH]c(=O)[nH]c23)cc1 | < 50% |  |  | 
7 | O=c1[nH]c(=S)[nH]c2cc(-c3ccc(F)cc3)nn12 | 50% | 41.7 µM |  | 
8 | O=c1[nH]c(=O)n2nc(-c3ccc(C(F)(F)F)cc3)cc2[nH]1 | < 50% |  |  | 
9 | CC(C)(C)c1cc2[nH]c(=O)[nH]c(=O)n2n1 | < 50% |  |  | 
10 | O=c1[nH]c(=O)n2ncc(-c3ccc(Br)cc3)c2[nH]1 | < 50% |  |  | 
11 | Cc1cnn2c(=O)[nH]c(=O)[nH]c12 | < 50% |  |  | 
12 | O=c1[nH]c(=O)n2ncc(I)c2[nH]1 | < 50% |  |  | 
13 | O=c1[nH]c(=O)n2ncc(-c3ccc(Cl)cc3)c2[nH]1 | < 50% |  |  | 
14 | O=c1[nH]c(=S)[nH]c2c(I)cnn12 | 50% | 20.8 µM |  | 
15 | CC(C)(C)c1cc2[nH]c(=S)[nH]c(=O)n2n1 | 50% | 29.1 µM |  | 
16 | O=c1[nH]c(=O)n2nc(-c3ccc(Br)cc3)cc2[nH]1 | < 50% |  |  | 
17 | O=c1[nH]c(=S)[nH]c2c(-c3ccc(Br)cc3)cnn12 | 50% | 0.63 µM |  | 
18 | CCOc1ccc(-c2cnn3c(=O)[nH]c(=S)[nH]c23)cc1 |  | 15.5 µM |  | 
19 | O=c1[nH]c(=S)[nH]c2cc(-c3ccc(Br)cc3)nn12 | 50% | 34.9 µM |  | 
20 | O=c1[nH]c(=O)n2ncc(-c3ccc(F)cc3)c2[nH]1 | < 50% |  |  | 
21 | O=c1[nH]c(=S)[nH]c2c(-c3ccc(Cl)cc3)cnn12 | 50% | 0.54 µM |  | 
22 | O=c1[nH]c(=S)[nH]c2ccnn12 | < 50% | 68.2 µM |  | 
23 | O=c1[nH]c(=O)n2nc(C(F)(F)F)cc2[nH]1 | < 50% |  |  | 
24 | Cc1cc2[nH]c(=O)[nH]c(=O)n2n1 | < 50% |  |  | 
25 | O=c1[nH]c(=O)n2ncc(Cl)c2[nH]1 | < 50% |  |  | 
26 | COc1ccc(-c2cnn3c(=O)[nH]c(=S)[nH]c23)cc1 | 50% | 39.7 µM |  | 

Row | SMILES | inhibition [1] | IC50 (Thymidine phosphorylase) | Ratio IC50 [2] | inhibition [3]
27 | O=c1[nH]c(=S)[nH]c2c(-c3ccccc3)cnn12 | 50% | 26.3 µM |  | 
28 | O=c1[nH]c(=O)n2ncc(-c3ccc(C(F)(F)F)cc3)c2[nH]1 | < 50% |  |  | 
29 | O=c1[nH]c(=S)[nH]c2cc(-c3ccc(Cl)cc3)nn12 | 50% | 33.5 µM |  | 
30 | COc1ccc(-c2cc3[nH]c(=S)[nH]c(=O)n3n2)cc1 | 50% | 28.4 µM |  | 
31 | O=c1[nH]c(=S)[nH]c2c(Cl)cnn12 | 50% | 27.6 µM |  | 
32 | O=c1[nH]c(=S)[nH]c2cc(C(F)(F)F)nn12 | 50% | 32.6 µM |  | 
33 | O=c1[nH]c(=S)[nH]c2c(-c3ccc(C(F)(F)F)cc3)cnn12 | 50% | 0.24 µM |  | 
34 | O=c1[nH]c(=S)[nH]c2c(-c3ccc(F)cc3)cnn12 | 50% | 10.5 µM |  | 
35 | O=c1[nH]c(=O)n2nc(-c3ccc(F)cc3)cc2[nH]1 | < 50% |  |  | 
36 | Cc1cc2[nH]c(=S)[nH]c(=O)n2n1 | < 50% | 79.4 µM |  | 
37 | CC(C)(C)c1ccc(-c2cnn3c(=O)[nH]c(=O)[nH]c23)cc1 | < 50% |  |  | 
38 | Cc1cnn2c(=O)[nH]c(=S)[nH]c12 | < 50% | 87.3 µM |  | 
39 | O=c1[nH]c(=O)n2nc(-c3ccc(Cl)cc3)cc2[nH]1 | < 50% |  |  | 
40 | O=c1[nH]c(=S)[nH]c2c(-c3ccc(S(F)(F)(F)(F)F)cc3)cnn12 |  | 0.04 µM | 800 | Active
41 | O=c1[nH]c(=S)[nH]c2c(-c3ccc(I)cc3)cnn12 |  | 0.21 µM | 150 | 
42 | O=c1[nH]c(=O)n2nc(-c3ccccc3)cc2[nH]1 | < 50% |  |  | 
43 | O=c1[nH]c(=S)[nH]c2c(-c3ccc([N+](=O)[O-])cc3)cnn12 |  | 0.58 µM |  | 
44 | O=c1[nH]c(=S)[nH]c2cc(-c3ccc(C(F)(F)F)cc3)nn12 | 50% | 9.9 µM |  | 
45 | O=c1[nH]c(=O)n2ncc(-c3ccccc3)c2[nH]1 | < 50% |  |  | 
46 | Cc1ccc(-c2cc3[nH]c(=O)[nH]c(=O)n3n2)cc1 | < 50% |  |  | 
47 | Cc1ccc(-c2cnn3c(=O)[nH]c(=S)[nH]c23)cc1 | 50% | 1.7 µM |  | 
48 | CC(C)(C)c1ccc(-c2cc3[nH]c(=O)[nH]c(=O)n3n2)cc1 | < 50% |  |  | 
49 | O=c1[nH]c(=O)n2ncc(Br)c2[nH]1 | < 50% |  |  | 
50 | O=c1[nH]c(=S)[nH]c2c(Br)cnn12 | 50% | 44.4 µM |  | 
51 | COc1ccc(-c2cc3[nH]c(=O)[nH]c(=O)n3n2)cc1 | < 50% |  |  | 
